33 molecules from ChEMBL document CHEMBL2380260, “Structure-activity relationship of N,N'-disubstituted pyrimidinetriones as Ca(V)1.3 calcium channel-selective antagonists for Parkinson's disease” (J Med Chem, 2013) can be followed below.

Assay [1] is described as follows: Selectivity ratio of IC50 for rabbit CaV1.2alpha1C to IC50 for rat CaV1.3alpha1D. In a few lines: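 Selectivity is defined as […] the ratio of the CaV1.2 IC50 to the CaV1.3 IC50. Both IC50s come from the Fluo-8 FLIPR calcium influx assay in stably transfected HEK293 cells, each run in triplicate and fitted to a one-site sigmoidal model.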
Assay [2] concerns the target Voltage-dependent L-type calcium channel subunit alpha-1C (Oryctolagus cuniculus, UniProt P15381). Description: Antagonist activity at rabbit CaV1.2alpha1C transfected in HEK293 cells by FLIPR assay. The format is cell-based. In a few lines: (§1)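 HEK293 cells stably expressing the L-type channel (rat CaV1.3 α1D with all alternative splice sites, or rabbit CaV1.2 α1C), each co-expressed with rat β3 and α2δ-1 subunits. Cells plated at 4 × 10⁴ cells/well and cultured in DMEM with 10% FBS for 4 days. Calcium influx read by Fluo-8 no-wash dye fluorescence on FLIPR Tetra. IC50 from triplicate percent-inhibition data fitted to a one-site sigmoidal model.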

Assay [3] concerns the target Voltage-dependent L-type calcium channel subunit alpha-1D (Rattus norvegicus, UniProt P27732). Nature of the assay: Antagonist activity at rat CaV1.3alpha1D transfected in HEK293 cells by FLIPR assay. The format is cell-based. In a few lines:
as §1

pIC50: −log10 of the molar value.

Voltage-dependent L-type calcium channel subunit alpha-1C, sequence (P15381 whole entry, canonical isoform): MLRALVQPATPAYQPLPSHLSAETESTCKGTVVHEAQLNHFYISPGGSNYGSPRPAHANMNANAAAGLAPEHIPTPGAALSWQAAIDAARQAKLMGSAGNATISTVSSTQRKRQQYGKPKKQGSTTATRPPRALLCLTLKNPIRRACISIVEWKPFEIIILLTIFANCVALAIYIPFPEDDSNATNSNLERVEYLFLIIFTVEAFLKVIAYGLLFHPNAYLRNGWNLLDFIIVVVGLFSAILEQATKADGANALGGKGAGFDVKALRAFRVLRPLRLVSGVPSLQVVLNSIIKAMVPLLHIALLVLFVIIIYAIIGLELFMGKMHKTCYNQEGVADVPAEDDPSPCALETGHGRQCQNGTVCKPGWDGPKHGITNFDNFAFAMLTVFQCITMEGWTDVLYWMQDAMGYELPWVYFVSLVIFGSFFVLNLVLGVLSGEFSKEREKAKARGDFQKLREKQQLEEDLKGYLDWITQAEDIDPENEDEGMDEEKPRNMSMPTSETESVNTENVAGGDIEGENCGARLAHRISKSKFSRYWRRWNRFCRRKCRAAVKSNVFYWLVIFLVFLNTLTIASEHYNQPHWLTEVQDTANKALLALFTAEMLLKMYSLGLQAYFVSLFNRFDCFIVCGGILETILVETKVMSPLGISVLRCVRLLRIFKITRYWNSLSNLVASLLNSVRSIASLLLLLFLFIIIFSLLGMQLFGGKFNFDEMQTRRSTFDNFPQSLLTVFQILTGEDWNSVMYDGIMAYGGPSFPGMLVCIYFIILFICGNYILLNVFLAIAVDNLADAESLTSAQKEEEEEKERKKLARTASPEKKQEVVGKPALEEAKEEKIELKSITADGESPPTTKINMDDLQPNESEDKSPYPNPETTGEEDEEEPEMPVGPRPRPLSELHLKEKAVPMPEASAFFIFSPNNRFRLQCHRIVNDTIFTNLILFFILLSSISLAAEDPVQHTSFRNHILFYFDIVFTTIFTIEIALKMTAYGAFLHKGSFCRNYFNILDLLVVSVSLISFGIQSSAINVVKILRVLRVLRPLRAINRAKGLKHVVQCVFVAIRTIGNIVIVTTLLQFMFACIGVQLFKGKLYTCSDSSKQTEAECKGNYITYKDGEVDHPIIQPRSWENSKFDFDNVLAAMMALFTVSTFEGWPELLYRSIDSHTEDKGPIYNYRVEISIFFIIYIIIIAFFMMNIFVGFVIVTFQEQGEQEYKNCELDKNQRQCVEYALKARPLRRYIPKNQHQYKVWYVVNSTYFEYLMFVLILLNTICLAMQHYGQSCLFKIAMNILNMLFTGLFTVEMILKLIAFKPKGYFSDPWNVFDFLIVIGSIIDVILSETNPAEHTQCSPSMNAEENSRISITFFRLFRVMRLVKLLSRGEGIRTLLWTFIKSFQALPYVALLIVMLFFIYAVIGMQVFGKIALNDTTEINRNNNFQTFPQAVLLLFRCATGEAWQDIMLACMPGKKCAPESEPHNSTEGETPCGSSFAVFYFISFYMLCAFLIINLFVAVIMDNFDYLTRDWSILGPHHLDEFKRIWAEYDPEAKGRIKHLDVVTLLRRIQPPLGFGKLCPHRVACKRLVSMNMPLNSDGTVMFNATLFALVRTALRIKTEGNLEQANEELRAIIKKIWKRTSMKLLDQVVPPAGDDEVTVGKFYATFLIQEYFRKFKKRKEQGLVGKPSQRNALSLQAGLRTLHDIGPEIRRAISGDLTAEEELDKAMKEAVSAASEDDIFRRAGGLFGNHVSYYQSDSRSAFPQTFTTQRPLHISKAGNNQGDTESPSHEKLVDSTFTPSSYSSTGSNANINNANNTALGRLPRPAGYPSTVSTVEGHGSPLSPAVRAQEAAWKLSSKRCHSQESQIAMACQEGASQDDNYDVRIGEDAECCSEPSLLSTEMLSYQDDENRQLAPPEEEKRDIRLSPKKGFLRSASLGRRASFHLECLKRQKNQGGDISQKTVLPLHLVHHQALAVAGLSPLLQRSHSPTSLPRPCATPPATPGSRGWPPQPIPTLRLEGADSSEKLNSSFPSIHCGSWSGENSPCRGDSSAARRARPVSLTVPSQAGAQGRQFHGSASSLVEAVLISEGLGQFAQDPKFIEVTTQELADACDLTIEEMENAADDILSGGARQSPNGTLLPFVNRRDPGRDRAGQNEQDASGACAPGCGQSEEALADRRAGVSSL
Voltage-dependent L-type calcium channel subunit alpha-1D, sequence (P27732 whole entry): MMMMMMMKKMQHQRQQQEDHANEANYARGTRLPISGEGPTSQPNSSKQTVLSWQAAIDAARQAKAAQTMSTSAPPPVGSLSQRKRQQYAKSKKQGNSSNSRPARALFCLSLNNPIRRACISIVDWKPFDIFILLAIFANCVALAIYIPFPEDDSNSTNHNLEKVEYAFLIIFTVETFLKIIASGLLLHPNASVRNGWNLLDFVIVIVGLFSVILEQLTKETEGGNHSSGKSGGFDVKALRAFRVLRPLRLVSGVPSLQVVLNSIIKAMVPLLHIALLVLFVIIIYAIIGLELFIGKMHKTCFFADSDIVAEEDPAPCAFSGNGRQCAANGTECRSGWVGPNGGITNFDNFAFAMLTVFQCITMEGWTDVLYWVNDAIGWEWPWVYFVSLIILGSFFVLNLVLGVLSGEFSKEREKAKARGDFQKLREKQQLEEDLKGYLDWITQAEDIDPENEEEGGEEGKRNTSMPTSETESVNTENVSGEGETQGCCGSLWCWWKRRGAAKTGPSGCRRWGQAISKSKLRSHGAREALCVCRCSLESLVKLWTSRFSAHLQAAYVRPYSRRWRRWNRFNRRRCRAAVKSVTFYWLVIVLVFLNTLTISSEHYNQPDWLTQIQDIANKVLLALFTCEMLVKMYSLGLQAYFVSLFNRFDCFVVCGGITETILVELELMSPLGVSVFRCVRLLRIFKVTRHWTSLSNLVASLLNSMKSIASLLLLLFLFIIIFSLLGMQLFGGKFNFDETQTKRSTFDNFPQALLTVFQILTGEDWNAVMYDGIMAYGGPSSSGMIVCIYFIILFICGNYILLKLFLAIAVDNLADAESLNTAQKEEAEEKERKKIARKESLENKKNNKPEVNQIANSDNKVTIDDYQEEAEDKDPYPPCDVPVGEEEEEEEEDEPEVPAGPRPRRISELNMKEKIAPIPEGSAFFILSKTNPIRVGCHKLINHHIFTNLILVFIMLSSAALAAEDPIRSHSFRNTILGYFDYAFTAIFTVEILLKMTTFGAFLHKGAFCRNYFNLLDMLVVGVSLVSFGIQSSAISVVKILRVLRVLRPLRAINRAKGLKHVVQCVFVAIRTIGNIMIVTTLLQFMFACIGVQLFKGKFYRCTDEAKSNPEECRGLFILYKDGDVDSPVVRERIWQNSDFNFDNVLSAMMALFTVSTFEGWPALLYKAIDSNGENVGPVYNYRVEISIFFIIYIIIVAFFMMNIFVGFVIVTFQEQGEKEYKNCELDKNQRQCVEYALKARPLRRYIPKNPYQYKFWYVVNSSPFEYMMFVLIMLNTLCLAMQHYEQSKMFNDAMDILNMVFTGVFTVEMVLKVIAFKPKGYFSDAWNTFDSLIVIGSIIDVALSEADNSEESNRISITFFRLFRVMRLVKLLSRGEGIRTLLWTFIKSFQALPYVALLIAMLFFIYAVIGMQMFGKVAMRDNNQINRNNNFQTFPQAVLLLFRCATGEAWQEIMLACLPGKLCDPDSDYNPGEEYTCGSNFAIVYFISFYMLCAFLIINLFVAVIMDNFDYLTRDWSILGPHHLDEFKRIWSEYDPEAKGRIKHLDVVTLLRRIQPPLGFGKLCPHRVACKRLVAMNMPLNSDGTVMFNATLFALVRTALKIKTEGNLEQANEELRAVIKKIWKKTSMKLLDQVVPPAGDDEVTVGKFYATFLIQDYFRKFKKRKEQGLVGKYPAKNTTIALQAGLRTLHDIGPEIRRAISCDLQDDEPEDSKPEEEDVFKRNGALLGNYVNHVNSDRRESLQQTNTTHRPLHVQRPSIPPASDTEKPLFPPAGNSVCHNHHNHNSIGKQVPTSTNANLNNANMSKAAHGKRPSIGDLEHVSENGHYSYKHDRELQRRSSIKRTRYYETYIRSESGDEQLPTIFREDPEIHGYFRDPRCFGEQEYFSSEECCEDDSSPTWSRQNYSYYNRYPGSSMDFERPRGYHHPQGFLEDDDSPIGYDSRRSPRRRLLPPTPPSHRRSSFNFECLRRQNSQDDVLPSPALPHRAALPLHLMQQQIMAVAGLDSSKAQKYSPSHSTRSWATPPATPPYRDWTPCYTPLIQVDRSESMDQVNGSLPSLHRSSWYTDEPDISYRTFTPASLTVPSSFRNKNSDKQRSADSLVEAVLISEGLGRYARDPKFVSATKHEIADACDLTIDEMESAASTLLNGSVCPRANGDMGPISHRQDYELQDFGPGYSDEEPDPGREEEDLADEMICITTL

Regarding `O=C1CC(=O)N(C2CCCC2)C(=O)N1CC(c1ccccc1)c1ccccc1`, the Ratio IC50 in assay [1] is 1.6. The negative-log IC50 (pIC50) – broadly, the IC50 on a negative log10 scale, so that one unit is a factor of ten – in assay [2] was 5.09; in assay [3], 5.28.
Consider `C[C@H](C1CCCCC1)N1C(=O)CC(=O)N(CCc2ccc(Cl)cc2)C1=O`, for which, in assay [1], the Ratio IC50 was over 12. Further, the pIC50 was under 4.00 in assay [2] and 5.09 in assay [3].
The like results for `CC(CN1C(=O)CC(=O)N(C2CC3CCC2C3)C1=O)c1cccc(Cl)c1` (mixture of isomers) were, in that order, 2.1, 5.29 and 5.62.
The corresponding values for `CC(C)(CN1C(=O)CC(=O)N(C2CCCC2)C1=O)c1cccc(Cl)c1` are 4.9, 4.90 and 5.62.
The corresponding values for `C[C@@H]1CCC[C@@H]1N1C(=O)CC(=O)N(CCc2cccc(Cl)c2)C1=O` are 2.3, 4.89 and 5.26.
As for `O=C1CC(=O)N([C@@H]2C[C@@H]3CC[C@H]2C3)C(=O)N1CCc1cccc(Cl)c1`, the Ratio IC50 in assay [1] was over 50. In addition, the pIC50 in assay [2] was under 4.00; in assay [3], 5.70.
Take `O=C(OCCc1cccc(F)c1)[C@H]1CC[C@@H](N2C(=O)CC(=O)N(CCc3cccc(Cl)c3)C2=O)C1`: the Ratio IC50 in assay [1] was 0.7. For the same molecule, the figures for the negative logarithm of the IC50 (pIC50) in assay [2] and in assay [3] were 5.17 and 5.01, respectively.
Regarding `O=C1CC(=O)N([C@@H]2C[C@@H]3CC[C@H]2C3)C(=O)N1CCc1ccc(Cl)cc1`, in assay [1], the Ratio IC50 is 11. The negative-log IC50 (pIC50) in assay [2] was 4.27; in assay [3], 5.72.
With `CC1(C)CCC[C@H]1N1C(=O)CC(=O)N(CCc2cccc(Cl)c2)C1=O`, the Ratio IC50 in assay [1] amounted to 1.9. Further, the pIC50 in assay [2] is 5.33; in assay [3], 5.60.
The like results for `CC(=O)O[C@@H]1CCC[C@@H]1N1C(=O)CC(=O)N(CCc2cccc(Cl)c2)C1=O` were, in that order, 0.6, 4.63 and 4.41.
The like results for `C[C@H]1CCC[C@@H]1N1C(=O)CC(=O)N(CCc2cccc(Cl)c2)C1=O` (racemic) were, in that order, 1.8, 4.68 and 4.96.
The like results for `C[C@@H](C1CCCCC1)N1C(=O)CC(=O)N(CCc2ccc(Cl)cc2)C1=O` were, in that order, over 12, under 4.00 and 5.08.
On to `C[C@H]1CCC[C@H]1N1C(=O)CC(=O)N(CCc2cccc(Cl)c2)C1=O`, for which the Ratio IC50 in assay [1] was 1.3. In addition, the pIC50 is 5.03 in assay [2] and 5.14 in assay [3].
For the molecule `COC(=O)C1=C(C)NC(=S)N(C(=O)OC(C)C)C1c1cccc([N+](=O)[O-])c1` (configuration not stated), in assay [1], the Ratio IC50 is under 2.
The same measure, in the same setting: with `COC(=O)C1=C(C)NC(C)=C(C(=O)OC(C)C)C1c1cccc2nonc12` (configuration not stated) the figure was under 2.
As for `O=C1CC(=O)N(C2CCCC2)C(=O)N1CCc1cc(C(F)(F)F)cc(C(F)(F)F)c1`, in assay [1], the Ratio IC50 was found to be 1.8. Further, the pIC50 is 5.59 in assay [2] and 5.85 in assay [3].
The corresponding values for `O=C1CC(=O)N(C2CCCC2)C(=O)N1CCc1ccc(OCc2ccccc2)cc1` are 0.5, 4.73 and 4.47.
Take `COc1ccc(CCN(C)CCCC(C#N)(c2ccc(OC)c(OC)c2)C(C)C)cc1OC` (configuration not stated): in assay [1], the Ratio IC50 is under 2.
In the case of `CC1(C)CCC[C@@H]1N1C(=O)CC(=O)N(CCc2cccc(Cl)c2)C1=O`, the Ratio IC50 in assay [1] is 1.6. The negative-log IC50 (pIC50) in assay [2] is 5.46; in assay [3], 5.68.
`COC(=O)C(Cc1ccc(Cl)cc1)N1C(=O)CC(=O)N(C2CCCC2)C1=O` (configuration not stated): the values for the negative logarithm of the IC50 (pIC50) in assay [2] and in assay [3] were 4.87 and 5.12, respectively.
The like results for `O=C1CC(=O)N(C2CCCc3ccccc32)C(=O)N1C1CCCC1` (configuration not stated) were, in that order, 4.70 and 4.71.
Turning to `O=C1CC(=O)N(C2CC3CCC2C3)C(=O)N1CCc1ccc(Cl)cc1` (mixture of isomers), in assay [1], the Ratio IC50 came to 8.9. The pIC50 in assay [2] is 4.30; in assay [3] it was 5.25.
As for `C[C@H](c1cccc2ccccc12)N1C(=O)CC(=O)N(CCc2cccc(Cl)c2)C1=O`, the negative logarithm of the IC50 (pIC50) was 5.00 in assay [2] and 4.97 in assay [3].
The like results for `C[C@H]1CCC[C@H]1N1C(=O)CC(=O)N(CCc2ccc(Cl)cc2)C1=O` were, in that order, 5.00 and 5.55.
The like results for `O=C1CC(=O)N([C@H]2CCC[C@@H]2O)C(=O)N1CCc1cccc(Cl)c1` were, in that order, under 4.00 and under 4.00.
The corresponding values for `CC1CCC(N2C(=O)CC(=O)N(CCc3cccc(Cl)c3)C2=O)CC1` (configuration not stated) are 4.34 and 4.46.
As to `O=C1CC(=O)N([C@H]2C[C@H]3CC[C@@H]2C3)C(=O)N1CCc1cccc(Cl)c1`, in assay [1], the Ratio IC50 is over 29. The values for the pIC50 in assay [2] and in assay [3] were under 4.00 and 5.46, respectively.
The like results for `O=C1CC(=O)N(C2CCCC2)C(=O)N1CCc1ccc(Cl)c(Cl)c1` were, in that order, 2.7, 5.47 and 5.92.
For the molecule `COC(=O)C1(N2C(=O)CC(=O)N(CCc3cccc(Cl)c3)C2=O)CCCC1`, the results for the pIC50 in assay [2] and in assay [3] were 4.48 and 4.49, respectively.
On to `O=C1CC(=O)N(C2CCCC2)C(=O)N1CCCc1ccccc1`, for which the Ratio IC50 in assay [1] turned out to be 2.9. Further, the figures for the negative logarithm of the IC50 (pIC50) in assay [2] and in assay [3] were 4.66 and 5.12, respectively.
For `COc1ccc([C@@H]2Sc3ccccc3N(CCN(C)C)C(=O)[C@@H]2OC(C)=O)cc1`, in assay [1], the Ratio IC50 is under 2.
As for `CCC1CCC(N2C(=O)CC(=O)N(CCc3cccc(Cl)c3)C2=O)C1` (configuration not stated), the pIC50 in assay [2] is 4.82; in assay [3], 5.14.
`CC1(C)CCC[C@@H]1N1C(=O)CC(=O)N(CCc2ccc(Cl)cc2)C1=O`: the negative-log IC50 (pIC50) in assay [2] is 5.64; in assay [3], 5.77.
